The values that follow come from PubChem BioAssay.

Assay [1] is described as follows: OD615 S. cerevisiae growth inhibition, permissive medium, pilot counter-assay, permissive growth control for S. cerevisiae lifespan shortening project (AID 705;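 active = growth inhibition above 25% in both replicates, a cutoff set 3 SD above the mean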). To be noted: OD615, 24 h, at 10 µM, hits give high values. An outline of the steps: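 Test system: Saccharomyces cerevisiae strain carrying genetically modified DeaD replicative-lifespan system; buffer or medium: SC raffinose/galactose permissive medium; dosing: one dose 10 µM, DMSO 0.25% final; times: 24 h exposure, 30 °C; measured by: OD at 615 nm; read-out basis: growth inhibition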

Assay [2] can be described thus: Restrictive medium S. cerevisiae growth inhibition, OD615, pilot screen of yeast lifespan reduction project, restrictive growth control (AID 706;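 active = growth inhibition above a set limit, 3 SD over mean compound inhibition, in both replicates, cut at about 43% in these data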;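 note: modified DeaD lifespan yeast strain shifted to restrictive glucose medium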). The settings on record: OD615, 48 h, at 10 µM, hits give high values. An outline of the steps:
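material = engineered S. cerevisiae DeaD strain | buffer or medium = glucose-based CSMM-D restrictive medium | dosing = one concentration, 10 µM final, 0.25% DMSO | schedule = 4 h pre-growth plus 48 h compound exposure, 30 °C | detection = OD615 absorbance reading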

The nature of assay [3]: viability gain of MRP-1-high H69AR cells under doxorubicin, pilot screen, MRP-1 activator project, CellTiter-Glo, duplicate (AID 807).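 Note: compound pretreatment 18-22 h then 72 h combined with doxorubicin; 0% = doxorubicin alone and 100% = vehicle without doxorubicin.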 The settings on record: H69AR viability with doxorubicin, CellTiter-Glo luminescence; at 10 µM; hits give high values. In general terms: In ATP-based viability assays light output follows the ATP content of the culture.
Assay [4] is described as follows: growth suppression of beta-catenin knockout HCT116, pilot screen, human colon tumor cells (AID 823;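 active = cell viability at or below a set limit in both duplicate runs, the limit being the all-compound median minus 4 SD, cut at about 23% in these data, passing the limit was not always enough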;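 note: 0% = wells killed by 20 µM Hyamine and 100% = untreated DMSO cell wells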). The settings on record: CellTiter-Glo, 60 h, at 10 µM, hits give low values.
Assay [5] can be described thus: inhibitors of the yeast RAM network, pilot screen, dse1pr::URA3 reporter, 5-FOA selection (AID 869;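 active = inhibition over a set limit, the all-compound mean plus 3 SD, in both replicate runs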;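 note: 0% = DMSO wells with no growth and 100% = 10 µM 1-NA-PP1 with full growth; RAM network block rescues cells from 5-FOA so hits raise OD615 growth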). To be noted: S. cerevisiae dse1pr::URA3 5-FOA growth, OD615, 2 d; at 10 µM; hits give high values; strain carries analog-sensitive mutant Cbk1 kinase.
Assay [6] can be described thus: growth suppression of PTEN-deleted HCT116, pilot screen, cell-based, HCT116 clonal line, CellTiter-Glo (AID 824;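 active = viability at or below 27.92% in each of two runs, the all-compound median minus 4 SD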;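 note: 0% = 20 µM Hyamine control and 100% = vehicle cell control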). To be noted: 60 h, at 10 µM, hits give low values.

Values without a mark were called inactive. Records with an inconclusive call do not appear. The source made the active and inactive calls.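 Rule for the calls, unless noted: active = viability increase at or above a cutoff of the median across tested compounds plus 3 SD (cut at about 8.5% in these data, passing the limit was not always enough); inconclusive = some gains above the cutoff, reason not given; inactive = the rest.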

Consider `COc1cc2[nH]c(=O)n(Cc3ccc(C(=O)NCC4CCCO4)cc3)c(=O)c2cc1OC` (stereo unspecified), for which the growth inhibition is -14.9% in assay [1] and -17.9% in assay [2]. Further, the viability increase in assay [3] was -3.55%. Besides, in assay [4], the viability was 90.2%. In assay [5], the inhibition is 3.56%.
In the case of `C=CCn1c(SCc2cc(=O)n3ccsc3n2)nc2scc(C3CC3)c2c1=O`, the growth inhibition in assay [1] was -3.27%; in assay [2], -5.57%. Besides, the viability increase in assay [3] is -3.7%. In addition, the viability in assay [6] was 91.8%. Besides, the inhibition in assay [5] is 2.79%.
For the compound `N#CCSc1n[nH]c2nc3c(c(=O)n12)C1(CCCC1)Cc1ccccc1-3`, the growth inhibition was -1.95% in assay [1] and 28% in assay [2]. Moreover, in assay [3], the viability increase is 4.21%. Besides, the viability in assay [4] was 102%. The inhibition in assay [5] is 2.08%.
In the same order, the values of `Cc1ccc(-c2nc3cnccn3c2Nc2ccc3c(c2)OCCO3)o1` are -11.4%, -5.81%, -5.2%, 92.4% and 1.19%.
As for `COc1cc2c(cc1OC)C(c1ccccc1)N(C(=O)c1ccco1)CC2` (stereo unspecified), the values for the growth inhibition in assay [1] and in assay [2] were -21.2% and -17.6%, respectively. Also, the viability increase in assay [3] is -3.16%. The viability was 68.4% in assay [4] and 63.5% in assay [6]. In addition, in assay [5], the inhibition was 2.55%.
In the case of `COc1cc(C2CC(=O)c3c([nH]c(C(=O)OCCOC(C)C)c3C)C2)cc(OC)c1OC` (stereo unspecified), the values for the growth inhibition in assay [1] and in assay [2] were -15.2% and -28.2%, respectively. Moreover, in assay [3], the viability increase was -2.78%. The viability in assay [6] is 42.7%. Also, in assay [5], the inhibition was 1.85%.
`C(=C\c1ccccc1)/CN1CCN(c2ncnc3c2oc2ccccc23)CC1`: the growth inhibition in assay [1] was -2.64%; in assay [2] it was -6.73%. The viability increase in assay [3] is -3.8%. The inhibition in assay [5] is 1.36%.
`COc1ccc(C(=O)/C=C/Nc2cc(C)on2)cc1`: the growth inhibition in assay [1] and in assay [2] was -11.9% throughout. Also, in assay [3], the viability increase was -0.71%. Besides, the viability in assay [6] was 97%.
`Cc1ccc(Cl)cc1N1CCN(C(=O)CCS(=O)(=O)c2cccc3nonc23)CC1`: the growth inhibition was 3.25% in assay [1] and -4.52% in assay [2]. Further, the viability increase in assay [3] was -3.47%. For the same compound, the viability was 79.5% in assay [4] and 75.4% in assay [6]. The inhibition in assay [5] was 0.805%.
In the case of `CSc1nc(NCCOCCO)c2sc3nc(-c4ccco4)c4c(c3c2n1)CCC4`, the growth inhibition in assay [1] is -7.22%; in assay [2], 0.84%. Besides, in assay [3], the viability increase was -4.7%. For the same compound, the viability in assay [4] was 81.3%. The inhibition in assay [5] was 1.51%.
In the same order, the values of `CCOC(=O)c1ccc(NC(=O)c2ccc(C)c(S(=O)(=O)N3CCOCC3)c2)cc1` are -7.03%, -5.64%, -3.41%, 12.8% (active) and 0.87%.
For `COC(=O)c1ccc(C)c(NC(=O)CN(c2cc(OC)ccc2OC)S(C)(=O)=O)c1`, the figures for the growth inhibition in assay [1] and in assay [2] were -8.06% and -3.94%, respectively. Besides, the viability increase in assay [3] is -3.03%. Further, the viability was 75.5% in assay [4] and 68.6% in assay [6]. For the same compound, the inhibition in assay [5] is 0.035%.
Consider `CCC(Sc1nc2c(cnn2-c2ccccc2)c(=O)[nH]1)C(=O)OC` (stereo unspecified), for which the growth inhibition was -17.3% in assay [1] and -17.4% in assay [2]. Besides, the viability increase in assay [3] is -1.58%. The viability was 91.8% in assay [4] and 91.5% in assay [6]. For the same compound, the inhibition in assay [5] was 0.65%.
For `Cn1cccc1Cc1nnc(SCC(=O)Nc2ccc3c(c2)OCCO3)n1CCc1ccccc1`, the growth inhibition was 6.56% in assay [1] and 22.1% in assay [2]. For the same compound, the viability increase in assay [3] is -1.87%. Further, the viability was 90.2% in assay [4] and 81% in assay [6]. The inhibition in assay [5] was 2.25%.
Consider `Cc1ccc(-c2nn(-c3ccccc3)cc2C2SCC(=O)N2Cc2ccccc2)o1` (stereo unspecified), for which the growth inhibition is -17.1% in assay [1] and -9.89% in assay [2]. Besides, in assay [3], the viability increase is -0.06%. Further, the viability was 74.2% in assay [4] and 68.9% in assay [6]. Besides, in assay [5], the inhibition was 0.94%.
Consider `C=CCNc1ncnc2c1cnn2-c1ccc(Cl)cc1`, for which the growth inhibition was -2.23% in assay [1] and 1.64% in assay [2]. Further, the viability increase in assay [3] was 2.88%. The viability in assay [4] and in assay [6] was 106% each time. Further, the inhibition in assay [5] is 4.6%.
Turning to `O=C(O)CC1C(=O)NCCN1C/C=C/c1ccccc1` (stereo unspecified), the figures for the growth inhibition in assay [1] and in assay [2] were -17.1% and -16.1%, respectively. In addition, in assay [3], the viability increase was -2.39%. Moreover, the viability in assay [4] is 105%; in assay [6] it was 93.1%. Also, the inhibition in assay [5] was 3.62%.
For the compound `CCC1(C)Cc2ccccc2-c2nc3n(c(=O)c21)CCCCC3` (stereo unspecified), the growth inhibition in assay [1] is -8.71%; in assay [2], -14.2%. In addition, the viability increase in assay [3] was -1.36%. Also, the viability in assay [4] is 88.1%. In assay [5], the inhibition is 4.02%.
For the compound `CC(C)n1c(C(=O)OCC(=O)NCc2ccc3c(c2)OCO3)cc2sccc21`, the results for the growth inhibition in assay [1] and in assay [2] were -10.2% and -12.8%, respectively. In addition, in assay [3], the viability increase was -6.26%. The viability in assay [4] was 53.4%. Moreover, the inhibition in assay [5] was 2.71%.
Consider `N#CC1=C2SCN(c3ccccc3)CN2C(=O)CC1c1ccccc1Cl` (stereo unspecified), for which the growth inhibition in assay [1] was 6.17%. The viability increase in assay [3] was -5.58%. Moreover, the viability is 97.2% in assay [4] and 82.5% in assay [6]. Also, in assay [5], the inhibition is 2.58%.

By viability is commonly meant a read-out of living cells in per cent, often relative to untreated cells. Broadly, the inhibition is the change of the read-out against control, counted positive when it falls.
